From ChEMBL document CHEMBL4229335 (Eur J Med Chem, 2018)

Legend:
Bel7402/5-FU = experiment: Antiproliferative activity against human Bel7402/5-FU cells after 72 hrs by MTT assay; format: functional, cell-based
In short: (§1)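 MTT assay with 72 h exposure to graded concentrations in triplicate. MTT solution then DMSO were added, followed by 10 min at room temperature, with absorbance read at 490 nm. IC50 is reported as the mean of three independent experiments. 5-FU served as positive control.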

L02 = experiment: Antiproliferative activity against human LO2 cells after 72 hrs by MTT assay; format: cell-based; details: L02, 72 h; in short: as §1
Bel-7402 = experiment: Antiproliferative activity against human Bel7402 cells after 72 hrs by MTT assay; format: functional, cell-based; details: Bel-7402, 72 h; in short: as §1
HL-60 = experiment: Antiproliferative activity against human HL60 cells after 72 hrs by MTT assay; format: functional, cell-based; details: HL-60, 72 h; in short: as §1
PC-3 = experiment: Antiproliferative activity against human PC3 cells after 72 hrs by MTT assay; format: functional, cell-based; details: PC-3, 72 h; in short: as §1
[1] = Selectivity index, ratio of IC50 for human LO2 cells to IC50 for human Bel7402 cells; format: toxicity; details: LO2 cells versus Bel7402 cells, read-out: Ratio IC50
In short: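 SI was calculated as IC50 in L-02 normal liver cells divided by IC50 in Bel-7402 cells, both from the 72 h MTT assay.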

O=c1[nH]cc(F)c(=O)[nH]1 [FLUOROURACIL]
IC50 (Bel7402/5-FU): > 80 µM

O=C(O)CCCc1ccc(N(CCCl)CCCl)cc1 [CHLORAMBUCIL]
IC50 (L02): > 100 µM | IC50 (Bel7402/5-FU): > 100 µM | IC50 (Bel-7402): > 100 µM

C=C1C(=O)[C@@]23C(=O)O[C@H]4CCC(C)(C)[C@H]5[C@H](OC(=O)CCC(=O)N[C@@H](Cc6ccc(N(CCCl)CCCl)cc6)C(=O)OC)OC[C@@]45[C@@H]2CC[C@@H]1[C@H]3OC(=O)CCC(=O)N[C@@H](Cc1ccc(N(CCCl)CCCl)cc1)C(=O)OC
IC50 (L02): > 100 µM | IC50 (Bel7402/5-FU): 7.93 µM | IC50 (Bel-7402): 5.73 µM | IC50 (HL-60): 17.6 µM | IC50 (PC-3): > 100 µM

C=C1C(=O)[C@@]23C(=O)O[C@H]4CCC(C)(C)[C@H]5C(=O)OC[C@@]45[C@@H]2CC[C@@H]1[C@H]3OC(=O)CCCc1ccc(N(CCCl)CCCl)cc1
IC50 (L02): 49.8 µM | selectivity ratio [1]: 16.3 | IC50 (Bel7402/5-FU): 15.6 µM | IC50 (Bel-7402): 3.06 µM | IC50 (HL-60): 9.94 µM | IC50 (PC-3): 5.5 µM

COC(=O)[C@H](Cc1ccc(N(CCCl)CCCl)cc1)NC(=O)CCC(=O)O
IC50 (L02): 68.6 µM | selectivity ratio [1]: 1.5 | IC50 (Bel7402/5-FU): > 100 µM | IC50 (Bel-7402): 46.5 µM | IC50 (HL-60): 12.4 µM | IC50 (PC-3): 57.3 µM

C=C1C(=O)[C@@]23C(=O)O[C@H]4CCC(C)(C)[C@H]5C(=O)OC[C@@]45[C@@H]2CC[C@@H]1[C@H]3O
IC50 (L02): 25.5 µM | selectivity ratio [1]: 1.6 | IC50 (Bel7402/5-FU): 19.6 µM | IC50 (HL-60): 20.6 µM | IC50 (PC-3): 22.6 µM
